Laboratory results from ChEMBL document CHEMBL3758103, “Anti-herpetic and anti-dengue activity of abietane ferruginol analogues synthesized from (+)-dehydroabietylamine” (Eur J Med Chem, 2016).
The source made the active and inactive calls. No cut-off for these calls is given here.

Legend:
[1] = test system: HeLa; experiment: Cytotoxicity against human HeLa cells assessed as cell growth inhibition after 48 hrs by MTT assay; assay type: functional, cell-based
Summary of the method: (§1)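 MTT assay. Vero and HeLa cells plated at 2.0 × 10^4/well and preincubated 24 h; Jurkat and U937 plated at 3.0 × 10^4/well. Compounds were applied 48 h at 37 °C, 5% CO2, with 0.05% DMSO. Absorbance read at 570 nm and IC50 taken by linear regression. Values are the geometric mean of two experiments in quadruplicate.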

[2] = test system: Jurkat; experiment: Cytotoxicity against human Jurkat cells assessed as cell growth inhibition after 48 hrs by MTT assay; assay type: functional, cell-based; summary of the method: as §1
[3] = Cytotoxicity against human U937 cells assessed as cell growth inhibition after 48 hrs by MTT assay; assay type: functional, cell-based; conditions: U-937, 48 h; summary of the method: as §1
[4] = test system: Fusarium oxysporum; experiment: Antifungal activity against Fusarium oxysporum ATCC 48112 assessed as microbial growth inhibition after 48 hrs by microdilution assay; assay type: functional, organism-based
Summary of the method: (§2)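 Broth microdilution under CLSI M38-A with modifications, in duplicate, at final compound concentrations of 50–3.125 μg/mL. […] Values are the geometric mean of duplicate tests in three assays. Assay DMSO was 0.05%.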

[5] = test system: Aspergillus fumigatus; experiment: Antifungal activity against Aspergillus fumigatus ATCC 204305 assessed as microbial growth inhibition by microdilution assay; assay type: functional, organism-based; summary of the method: as §2
[6] = test system: Aspergillus flavus; experiment: Antifungal activity against Aspergillus flavus ATCC 204304 assessed as microbial growth inhibition by microdilution assay; assay type: functional, organism-based; summary of the method: as §2
[7] = test system: Aspergillus terreus; experiment: Antifungal activity against Aspergillus terreus CDC 317 assessed as microbial growth inhibition by microdilution assay; assay type: functional, organism-based; summary of the method: as §2
[8] = test system: Candida albicans; experiment: Antifungal activity against Candida albicans […] assessed as microbial growth inhibition after 24 hrs by microdilution assay; assay type: functional, organism-based
Summary of the method: (§3)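 Yeast microdilution by the AFST-EUCAST method at an inoculum of 1–5 × 10^5 CFU/mL, final compound concentrations 50–3.125 μg/mL, in duplicate. MIC is the lowest concentration giving 90% growth reduction after 24 h at 35 °C. Untreated inoculum served as negative control. Values are the geometric mean of duplicate tests in three assays.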

[9] = test system: Candida parapsilosis; experiment: Antifungal activity against Candida parapsilosis ATCC 22019 assessed as microbial growth inhibition after 24 hrs by microdilution assay; assay type: functional, organism-based; summary of the method: as §3
[10] = test system: Candida tropicalis; experiment: Antifungal activity against Candida tropicalis ATCC 200956 assessed as microbial growth inhibition after 24 hrs by microdilution assay; assay type: functional, organism-based; summary of the method: as §3
[11] = test system: Vero; experiment: Cytotoxicity against African green monkey Vero cells assessed as cell growth inhibition after 48 hrs by MTT assay; assay type: cell-based; conditions: Chlorocebus sabaeus; summary of the method: as §1
[12] = test system: HeLa; experiment: Selectivity index, ratio of IC50 for African green monkey Vero cells to IC50 for human HeLa cells; assay type: functional
Summary of the method: (§4)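 SI calculated as Vero IC50 divided by HeLa, Jurkat or U937 IC50, all from the 48 h MTT assay.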

[13] = test system: Jurkat; experiment: Selectivity index, ratio of IC50 for African green monkey Vero cells to IC50 for human Jurkat cells; assay type: functional; summary of the method: as §4
[14] = test system: Vero; experiment: Selectivity index, ratio of IC50 for African green monkey Vero cells to IC50 for human U937 cells; assay type: functional; summary of the method: as §4
[15] = test system: Human alphaherpesvirus 1; experiment: Antiviral activity against HHV1 CDC Atlanta infected in African green monkey Vero cells assessed as reduction of viral titer at maximal non-toxic concentration after 48 hrs by crystal violet staining assay relative to control; assay type: functional
Summary of the method: (§5)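 End-point titration on Vero monolayers (2.0 × 10^4 cells/well, ≥80% confluent) with 10 TCID50 virus. Virus–compound mixtures (6.25–50 μg/mL) in DMEM/2% FBS with CMC (1% for HHV-1, 0.5% for HHV-2) were held 15 min at room temperature. Incubation was 48 h (HHV-1) or 72 h (HHV-2) at 37 °C, then formaldehyde/crystal violet staining and plaque counting. Read-out is the viral titer reduction factor. Two experiments in quadruplicate.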

[16] = test system: Human alphaherpesvirus 2; experiment: Antiviral activity against HHV-2 VR-734-G infected in African green monkey Vero cells assessed as reduction of viral titer at maximal non-toxic concentration after 72 hrs by crystal violet staining assay relative to control; assay type: functional; summary of the method: as §5
[17] = test system: Human alphaherpesvirus 2; experiment: Antiviral activity against HHV-2 VR-734-G infected in African green monkey Vero cells assessed as maximal non toxic concentration causing reduction of viral titer after 72 hrs by crystal violet staining assay; assay type: functional; summary of the method: as §5
[18] = test system: Vero; experiment: Cytotoxicity against African green monkey Vero cells assessed as inhibition of cell proliferation after 72 hrs; assay type: cell-based; conditions: Chlorocebus sabaeus
[19] = test system: Human alphaherpesvirus 1; experiment: Antiviral activity against HHV-1 CDC Atlanta infected in African green monkey Vero cells assessed as reduction in plaque formation administered post viral infection after 72 hrs by crystal violet staining technique; assay type: functional, organism-based; conditions: Human alphaherpesvirus 1, CDC Atlanta, Vero, 72 h; read-out: EC50
Summary of the method: (§6)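 Plaque reduction on Vero monolayers (2.5 × 10^4 cells/well) infected with 100 PFU/well. Pre-infection arm: virus–compound mixture added for 1 h at 37 °C, PBS wash, then CMC overlay. Post-infection arm: virus adsorbed 1 h, washed, then compound given in CMC. CMC was 1% for HHV-1, 0.75% for HHV-2 and 2% for DENV-2. Plates ran 72 h (HHV) or 8 days (DENV-2) before crystal violet staining. EC50 came from linear regression over ≥4 dilutions in quadruplicate.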

[20] = test system: Human alphaherpesvirus 2; experiment: Antiviral activity against HHV-2 VR-734-G infected in African green monkey Vero cells assessed as reduction in plaque formation administered post viral infection after 72 hrs by crystal violet staining technique; assay type: functional, organism-based; conditions: Human alphaherpesvirus 2, VR-734-G; summary of the method: as §6

SMILES	IC50 [1] [µM]	IC50 [2] [µM]	IC50 [3] [µM]	Activity [4]	Activity [5]	Activity [6]	Activity [7]	Activity [8]	Activity [9]	Activity [10]	IC50 [11] [µM]	Ratio IC50 [12]	Ratio IC50 [13]	Ratio IC50 [14]	fold change (FC) [15]	fold change (FC) [16]	MNTD [17] [µM]	IC50 [18] [µM]	EC50 [19] [µM]	EC50 [20] [µM]
CC(=O)Oc1cc2c(cc1C(C)C)CC[C@H]1[C@](C)(CN3C(=O)c4c(Cl)c(Cl)c(Cl)c(Cl)c4C3=O)CCC[C@]21C	> 40	> 40	> 40	inactive	inactive	inactive	inactive	inactive	inactive	inactive										
CC(=O)Oc1cc2c(cc1C(C)C)/C(=N\S(=O)(=O)c1ccc(C)cc1)C[C@H]1[C@](C)(CN3C(=O)c4c(Cl)c(Cl)c(Cl)c(Cl)c4C3=O)CCC[C@]21C	> 30	> 30	> 30	inactive	inactive	inactive	inactive	inactive	inactive	inactive										
CC(=O)Oc1cc2c(cc1C(C)C)CC[C@H]1[C@](C)(CN3C(=O)c4ccccc4C3=O)CCC[C@]21C	> 50	> 50	> 50	inactive	inactive	inactive	inactive	inactive	inactive	inactive										
CC(=O)O[C@H]1C(=O)[C@@]2(C)[C@H]([C@H](OC(=O)c3ccccc3)[C@]3(O)C[C@H](OC(=O)[C@H](O)[C@@H](NC(=O)c4ccccc4)c4ccccc4)C(C)=C1C3(C)C)[C@]1(OC(C)=O)CO[C@@H]1C[C@@H]2O [PACLITAXEL]	0.099	0.0005									0.65									
CC(C)c1cc2c(cc1O)[C@@]1(C)CCC[C@@](C)(CN3C(=O)c4c(Cl)c(Cl)c(Cl)c(Cl)c4C3=O)[C@@H]1CC2	29	21.9	> 40	inactive	inactive	inactive	inactive	inactive	inactive	inactive	267	9.2	12.2							
CC(C)c1cc2c(cc1O)[C@@]1(C)CCC[C@@](C)(CN)[C@@H]1CC2	> 80	49.4	> 80	inactive	inactive	inactive	inactive	inactive	inactive	inactive	39.8		0.8							
CC(C)c1cc2c(cc1O)[C@@]1(C)CCCC(C)(C)[C@@H]1CC2 [FERRUGINOL]	64.9	48.2	21.3	inactive	inactive	inactive	inactive	inactive	inactive	inactive	90.4	1.4	1.9	4.2						
CC(=O)Oc1cc2c(cc1C(C)C)C(=O)C[C@H]1[C@](C)(CN3C(=O)c4c(Cl)c(Cl)c(Cl)c(Cl)c4C3=O)CCC[C@]21C	7.3	12.3	8.3	inactive	inactive	inactive	inactive	inactive	inactive	inactive	> 320	>43.8	>26	>38.5						
COc1cccc2c1C(=O)c1c(O)c3c(c(O)c1C2=O)C[C@@](O)(C(=O)CO)C[C@@H]3O[C@H]1C[C@H](N)[C@H](O)[C@H](C)O1 [DOXORUBICIN]	0.834	0.012	0.077								1.93									
Nc1nc2c(ncn2COCCO)c(=O)[nH]1 [ACYCLOVIR]															10000	1000	6.7	> 1700	2.2	0.27
Cc1ccc(S(=O)(=O)NC[C@]2(C)CCC[C@]3(C)c4cc(O)c(C(C)C)cc4CC[C@@H]23)cc1	> 50	30.9	36	inactive	inactive	inactive	inactive	inactive	inactive	inactive	82.5		2.7	2.3						
